Assay results reported in publication PMC9942872 (Proceedings of the National Academy of Sciences of the …, 2023).

Molecular target: T1, NaLdpA (Novosphingobium aromaticivorans, UniProt Q2G4I2)
T1 sequence (Q2G4I2 1-243): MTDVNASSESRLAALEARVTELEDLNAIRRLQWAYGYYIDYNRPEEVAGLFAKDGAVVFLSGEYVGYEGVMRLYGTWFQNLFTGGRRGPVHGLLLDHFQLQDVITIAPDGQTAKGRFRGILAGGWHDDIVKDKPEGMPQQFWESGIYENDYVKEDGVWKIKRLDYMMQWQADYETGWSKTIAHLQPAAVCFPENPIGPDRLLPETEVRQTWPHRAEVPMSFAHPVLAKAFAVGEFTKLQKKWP
Assay: spectrophotometric lignostilbene production, product inhibition
Type: biochemical
In short: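 Recombinant polyHis-tagged enzyme expressed in E. coli, purified by chromatography and stored at −80 °C. Reactions were run in air-saturated MOPS (I = 0.1 M), pH 7.0, at 25 °C. Erythro-DGPD substrate concentration was varied, with lignostilbene added at 0, 1, 2, 4 or 10 μM.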

- Ki: 0.33 ± 0.03 µM
SMILES: COc1cc(/C=C/c2ccc(O)c(OC)c2)ccc1O [lignostilbene]
